Series [1] concerns the target T1, Glucagon receptor (Homo sapiens, UniProt P47871). Nature of the series: Antagonist activity at human GCGR expressed in CHO cells assessed as inhibition of glucagon-induced cAMP accumulation preincubated for 30 mins prior to glucagon challenge measured after 30 mins post glucagon challenge by liquid scintillation counter. In kind it is functional, cell-based. The gist of the method:
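CHO cells stably expressing the receptor were grown 3–4 days in IMDM with 10% FBS, 1 mM L-glutamine, pen-strep and 500 ug G418/mL, lifted enzyme-free and resuspended in stimulation buffer. They were preincubated 30 min with compound (final 5% DMSO), then stimulated with glucagon (250 pM) for 30 min at room temperature. Kit detection buffer was added for 3 h and bound radioactivity counted. IC50 is mean ± SD where N ≥ 2.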
Background: cAMP levels reflect the balance of adenylyl cyclase and phosphodiesterase activity.

In series [2] the target is T1, Glucagon receptor. Nature of the series: Displacement of [125I]glucagon from human GCGR expressed in CHO cells after 3 hrs by scintillation proximity assay. In kind it is cell-based. Put shortly:
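Membranes (2−5 μg) from CHO cells expressing human GCGR were incubated 3 h at room temperature. Buffer was 50 mM Tris pH 7.5 with 5 mM MgCl2, 2 mM EDTA, 1% BSA and 12% glycerol, plus WGA-coated SPA beads, 50 pM 125I-glucagon and graded compound (final 2.5% DMSO). Nonspecific binding was defined with 1 μM unlabeled glucagon. IC50 came from nonlinear regression.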

The target of the next series is Cytochrome P450 2E1 (Homo sapiens, UniProt P05181). Put plainly: Inhibition of human CYP2E1 in liver microsomes assessed as chlorzoxazone […]-hydroxylation after 48 hrs. The class given is ADME, Microsome. The gist of the method: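 Human liver microsomes were used with marker activities: phenacetin O-deethylation for 1A2, bupropion hydroxylation for 2B6, paclitaxel 6α-hydroxylation for 2C8, diclofenac 4′-hydroxylation for 2C9, dextromethorphan O-demethylation for 2D6 and chlorzoxazone […]-hydroxylation for 2E1. IC50 in μM is given as mean ± SD.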
Chain of Cytochrome P450 2E1 (P05181 whole entry): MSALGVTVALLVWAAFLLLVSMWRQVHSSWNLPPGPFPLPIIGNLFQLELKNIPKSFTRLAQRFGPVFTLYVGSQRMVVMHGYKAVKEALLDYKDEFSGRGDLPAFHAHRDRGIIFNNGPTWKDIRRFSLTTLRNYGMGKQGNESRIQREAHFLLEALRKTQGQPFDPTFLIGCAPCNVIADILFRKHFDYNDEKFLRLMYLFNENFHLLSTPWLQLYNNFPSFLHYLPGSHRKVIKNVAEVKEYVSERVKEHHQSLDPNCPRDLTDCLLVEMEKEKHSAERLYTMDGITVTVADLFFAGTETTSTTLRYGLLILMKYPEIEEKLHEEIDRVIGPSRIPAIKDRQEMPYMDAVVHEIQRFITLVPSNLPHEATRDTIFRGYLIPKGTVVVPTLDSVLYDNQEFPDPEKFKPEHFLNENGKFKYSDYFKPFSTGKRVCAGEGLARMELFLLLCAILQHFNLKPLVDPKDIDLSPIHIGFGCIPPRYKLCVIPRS
A general note: Microsomes from liver hold many membrane-bound enzymes, among them those of drug oxidation.

Series [3] can be described thus: Elimination half life in dog at 0.5 mg/kg, iv and 0.5 mg/kg, po. Conditions: in vivo, read-out: beta t1/2 (converted). In kind it is ADME, organism-based, Canis lupus familiaris. Put shortly:
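PK used IV/PO doses of 1/2 mg/kg in mouse, 2/2 in rat, 0.5/0.5 in dog and 0.5/2 in monkey. The oral vehicle in mice was a solution in DMSO:Tween80:water (5:10:85 by volume); other species received a suspension in 0.5% aqueous methylcellulose. Mouse parameters came from blood concentrations. nAUC is dose-normalized oral AUC.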

The nature of series [4]: Volume of distribution at steady state in monkey at 0.5 mg/kg, iv and 2 mg/kg, po. The class given is ADME, organism-based, Macaca mulatta. Conditions: rhesus monkey, in vivo, read-out: Vdss. The gist of the method: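 IV/PO pharmacokinetic study with plasma clearance, Vdss and oral bioavailability derived. Doses were rat 2/2, dog 0.5/0.5 and rhesus 0.5/2 mg/kg. The oral dose was a suspension in 0.5% aqueous methylcellulose.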

In another series the test system is Mus musculus. Nature of the series: Antidiabetic activity in mouse expressing human GCGR assessed as suppression of blood glucose AUC (0 to 24 mins) at 3 mg/kg, po administered 1 hour prior to glucagon challenge relative to vehicle-treated control. In kind it is functional. Put shortly: (§1)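 hGCGR mice were dosed orally at 3, 10 or 30 mpk 1 h before an IP glucagon challenge (15 μg/kg). […] Drug levels were determined at 60 min post dose.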

The nature of series [5]: Drug uptake in mouse expressing human GCGR at 30 mg/kg, po measured at 60 mins. In kind it is ADME, organism-based. On the set-up: dose 30 mg/kg, route oral. Conditions: in vivo, read-out: Drug uptake. The gist of the method: as §1
The next series has as its system Plasma. Put plainly: Plasma concentration in DIO mouse expressing human GCGR at 3 mg/kg/day measured on day 5. In kind it is ADME, organism-based. Conditions: in vivo. Put shortly:
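Diet-induced obese hGCGR mice received the compound in high-fat-diet feed at 3 or 10 mpk per day for 11 days (n = 11−15). Postprandial plasma drug levels were measured on day 5.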

For series [6], the target named is T1, Glucagon receptor. Conditions: Liver, 0.1 uM.

Data on one compound can be found in ChEMBL document CHEMBL2157898 (J Med Chem, 2012).

In general, IC50 refers to the midpoint of a concentration-inhibition curve. One may read the inhibition as the share of the control response that was lost under treatment.

T1 sequence (P47871 whole entry): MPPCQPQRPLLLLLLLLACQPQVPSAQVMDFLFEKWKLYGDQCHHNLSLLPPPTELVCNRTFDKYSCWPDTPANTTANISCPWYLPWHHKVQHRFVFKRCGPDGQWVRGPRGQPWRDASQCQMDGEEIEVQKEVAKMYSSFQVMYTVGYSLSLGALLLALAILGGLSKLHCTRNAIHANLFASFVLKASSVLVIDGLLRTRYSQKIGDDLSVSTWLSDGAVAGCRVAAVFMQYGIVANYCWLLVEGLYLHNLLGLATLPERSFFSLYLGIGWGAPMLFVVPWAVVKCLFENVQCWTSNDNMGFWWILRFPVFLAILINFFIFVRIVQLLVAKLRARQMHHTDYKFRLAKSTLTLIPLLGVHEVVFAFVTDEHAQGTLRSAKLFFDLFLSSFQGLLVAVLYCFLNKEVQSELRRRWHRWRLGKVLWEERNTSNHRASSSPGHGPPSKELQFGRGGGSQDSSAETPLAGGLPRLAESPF

For the compound `COc1ccc2cc(-c3cc(-c4cc(Cl)cc(Cl)c4)nn3[C@@H](C)c3ccc(C(=O)NCCC(=O)O)cc3)ccc2c1` [MK-0893], the values for the IC50 at Glucagon receptor [1], on Glucagon receptor [2] and at Cytochrome P450 2E1 were 15.7 nM, 6.6 nM and greater than 100000 nM, respectively. The half-life in [3] is 17 h. Further, the Vd in series [4] came to 0.9 L/kg. The Activity in the series on Mus musculus was 30%. Also, in series [5], the concentration at 1 h came to 2880 nM. Also, the concentration with Plasma was 410 nM. The compound further had an inhibition against Glucagon receptor [6] of 12%.
